Experimental data taken from ChEMBL document CHEMBL4017492, “Discovery of a para-Acetoxy-benzyl Ester Prodrug of a Hydroxamate-Based Glutamate Carboxypeptidase II Inhibitor as Oral Therapy for Neuropathic Pain” (J Med Chem, 2017).
Calls of active or inactive are those of the source. The rule behind the calls is not given here.

Experiments:
Plasma [1] = assay: Prodrug conversion in CD1 mouse plasma assessed as 4-Carboxy-alpha-[3-(hydroxyamino)-3-oxopropyl]-benzenepropanoic acid formation at 10 mg/kg equiv of 4-Carboxy-alpha-[3-(hydroxyamino)-3-oxopropyl]-benzenepropanoic acid after 30 mins by LC-MS/MS analysis relative to 4-Carboxy-alpha-[3-(hydroxyamino)-3-oxopropyl]-benzenepropanoic acid alone; format: ADME, organism-based; conditions: in vivo, 0.5 h
How it was run: (§1)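 Male CD-1 mice (25–30 g) given a single oral dose equivalent to 10 mg/kg of parent, in 50 mM HEPES-buffered saline at pH 7.4. Killed by pentobarbital at 30 min and blood taken by cardiac puncture into heparin. Plasma stored at −80 °C, then assayed for parent by LC-MS/MS on C18 with a formic acid/acetonitrile gradient. Mean ± SEM, n = 3.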

[2] = biological target: Glutamate carboxypeptidase 2 (Homo sapiens, UniProt Q04609); assay: Inhibition of recombinant human glutamate carboxypeptidase 2 (44 to 750 residues) overexpressed in Drosophila Schneider S2 cells using [3H]-NAAG/NAAG as substrate preincubated for 15 mins followed by substrate addition measured after 20 mins by liquid scintillation counting method
How it was run: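 Radioenzymatic assay. rhGCPII (30 ng/mL) preincubated with inhibitor at varying concentrations for 15 min at 37 °C in 20 mM Tris, 150 mM NaCl, pH 8.0. Started with 0.31 μM NAAG plus 15 nM 3H-NAAG and run 20 min. Stopped with phosphate/EDTA/β-mercaptoethanol, pH 7.4. Released glutamate separated by ion exchange and counted by scintillation. IC50 obtained from inhibition curves.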

Plasma [3] = assay: Prodrug conversion in mouse plasma assessed as 4-Carboxy-alpha-[3-(hydroxyamino)-3-oxopropyl]-benzenepropanoic acid formation at 10 uM measured upto 60 mins by LC-MS/MS analysis; format: ADME, cell-free; conditions: 1 h
How it was run: (§2)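 Compounds at 10 μM spiked into mouse plasma and shaken at 37 °C. Triplicate aliquots taken at 0 and 60 min and quenched with 2 volumes of ice-cold acetonitrile containing losartan 5 μM as internal standard. Centrifuged and supernatant diluted with water. Parent loss and metabolites identified by LC–ESI-TOF on C18 using a formic acid/acetonitrile gradient and extracted-ion chromatograms.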

Plasma [4] = assay: Metabolic stability in mouse plasma at 10 uM measured upto 60 mins by LC-MS/MS analysis; format: ADME, cell-free; conditions: 1 h; how it was run: as §2
[5] = Prodrug conversion in Tris/NaCl buffer assessed as 4-Carboxy-alpha-[3-(hydroxyamino)-3-oxopropyl]-benzenepropanoic acid formation at pH 8
How it was run: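 Stability tested under the enzyme assay conditions: 30 min in aqueous buffer (20 mM Tris, 150 mM NaCl), pH 8.0.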

Rattus norvegicus [6] = assay: Analgesic activity in Sprague-Dawley rat assessed as reduction in chronic constriction injury induced hyperalgesic neuropathic pain on ligated side at 4.6 mg/kg/day administered via oral gavage measured upto 8 days relative to vehicle-treated control; format: functional, organism-based
How it was run: (§3)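 Male Sprague–Dawley rats (200–250 g; n = 10–15 per group) with sciatic nerve loosely ligated (four 4.0 chromic gut ligatures, 1 mm apart). Testing began 10 days post-surgery. Plantar thermal stimulus (Hargreaves) applied to the hind paw, withdrawal latency read to 0.1 s. Dosed daily by oral gavage, and 1 h before each test session. Two sessions per week; compared with vehicle by Student's t-test.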

Rattus norvegicus [7] = assay: Effect on response latency to thermal stimulus in Sprague-Dawley rat at 4.6 mg/kg administered via oral gavage relative to vehicle-treated control; format: organism-based; conditions: in vivo; how it was run: as §3
Rattus norvegicus [8] = assay: Analgesic activity in Sprague-Dawley rat assessed as reduction in chronic constriction injury induced hyperalgesic neuropathic pain on ligated side at 100 mg/kg/day administered via oral gavage measured upto 8 days relative to vehicle-treated control; format: functional, organism-based
How it was run: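 Male Sprague–Dawley rats (200–250 g; n = 10–15 per group) received sciatic nerve constriction with four loose 4.0 chromic gut ligatures spaced 1 mm apart. Testing began 10 days after surgery. Dosing was daily by oral gavage, given 1 h before testing on test days. Hind-paw withdrawal latency to a plantar thermal stimulus (Hargreaves) was read to 0.1 s, with normal response within 15 s. Difference score was nonligated minus ligated latency. Sessions were twice weekly, and groups were compared by t-test versus control.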

Plasma [9] = assay: Prodrug conversion in CD1 mouse plasma assessed as 4-Carboxy-alpha-[3-(hydroxyamino)-3-oxopropyl]-benzenepropanoic acid formation at 10 mg/kg equiv of 4-Carboxy-alpha-[3-(hydroxyamino)-3-oxopropyl]-benzenepropanoic acid after 30 mins by LC-MS/MS analysis; format: ADME, organism-based; conditions: in vivo, 0.5 h; how it was run: as §1
Plasma [10] = assay: Drug metabolism in mouse plasma assessed as 2-(4-(ethoxycarbonyl)benzyl)-5-(hydroxyamino)-5-oxopentanoic acid formation at 10 uM measured after 60 mins by LC-MS/MS analysis; format: ADME, cell-free; conditions: 1 h; how it was run: as §2

Chain of Glutamate carboxypeptidase 2 (Q04609 whole entry, the tested form may be a part): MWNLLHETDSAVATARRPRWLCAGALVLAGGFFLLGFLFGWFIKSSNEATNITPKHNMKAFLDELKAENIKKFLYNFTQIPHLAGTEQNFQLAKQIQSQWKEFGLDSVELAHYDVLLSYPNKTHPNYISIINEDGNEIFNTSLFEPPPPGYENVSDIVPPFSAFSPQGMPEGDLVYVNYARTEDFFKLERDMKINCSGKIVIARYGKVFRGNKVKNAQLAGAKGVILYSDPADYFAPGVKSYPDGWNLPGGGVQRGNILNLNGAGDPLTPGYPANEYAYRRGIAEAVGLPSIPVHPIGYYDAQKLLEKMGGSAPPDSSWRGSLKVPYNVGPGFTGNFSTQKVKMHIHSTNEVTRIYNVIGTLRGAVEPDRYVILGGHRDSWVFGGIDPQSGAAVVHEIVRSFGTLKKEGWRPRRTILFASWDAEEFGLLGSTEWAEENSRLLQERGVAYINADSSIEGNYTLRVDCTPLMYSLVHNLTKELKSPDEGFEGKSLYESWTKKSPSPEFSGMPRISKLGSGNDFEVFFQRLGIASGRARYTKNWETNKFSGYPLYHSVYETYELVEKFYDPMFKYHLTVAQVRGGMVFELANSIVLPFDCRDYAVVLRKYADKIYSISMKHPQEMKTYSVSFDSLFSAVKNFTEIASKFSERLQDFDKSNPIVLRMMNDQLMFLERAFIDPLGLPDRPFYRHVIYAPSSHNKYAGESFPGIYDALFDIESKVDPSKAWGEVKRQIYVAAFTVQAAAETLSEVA

In the case of `CC(=O)Oc1ccc(CONC(=O)CCC(Cc2ccc(C(=O)OCOC(=O)OC(C)C)cc2)C(=O)O)cc1` (centres undefined), the “fold change (FC)” value (Plasma [1]) is reported as 4, the IC50 [2] is reported as greater than 5 µM and the Drug metabolism (Plasma [3]) is reported as “Metabolite_Detected”.

With `O=C(CCC(Cc1ccc(C(=O)O)cc1)C(=O)O)NO` (centres undefined) the IC50 [2] was 0.04 µM and the Stability (Plasma [4]) was “Stable”.

With `Cc1oc(=O)oc1CONC(=O)CCC(Cc1ccc(C(=O)O)cc1)C(=O)O` (centres undefined) the Drug metabolism [5] was “Metabolite detected”.

With `CC(=O)Oc1ccc(CONC(=O)CCC(Cc2ccc(C(=O)O)cc2)C(=O)O)cc1` (centres undefined) the “fold change (FC)” value (Plasma [1]) was 5, the IC50 [2] was greater than 5 µM and the Drug metabolism (Plasma [3]) was “Metabolite_Detected”. The Activity (Rattus norvegicus [6]) was “Active” and the Activity (Rattus norvegicus [7]) was “Non-Toxic”.

`CC(=O)ONC(=O)CCC(Cc1ccc(C(=O)O)cc1)C(=O)O` (centres undefined) showed an IC50 [2] greater than 5 µM.

In the case of `NCC1(CC(=O)O)CCCCC1`, the Activity (Rattus norvegicus [8]) is reported as “Active”.

For `CCOC(=O)c1ccc(CC(CCC(=O)NOCc2ccc(OC(C)=O)cc2)C(=O)OCC)cc1` (centres undefined), the IC50 [2] was greater than 5 µM and the Drug metabolism (Plasma [9]) was “Metabolite_Notdetected”.

With `CCOC(=O)c1ccc(CC(CCC(=O)NOCc2ccc(OC(C)=O)cc2)C(=O)O)cc1` (centres undefined) the IC50 [2] was greater than 5 µM, the Drug metabolism (Plasma [3]) was “Metabolite_Notdetected” and the Drug metabolism (Plasma [9]) was “Metabolite_Notdetected”. For the same compound, the Drug metabolism (Plasma [10]) was “Metabolite_Detected”.
